BasE inh = blocks the Acinetobacter baumannii siderophore enzyme BasE | AID 485350 | 84,000 tested, 0.1% active | purified BasE, fluorescence polarization binding displacement | inhibition, % (test concentration not listed); in the data active means inhibition above about 25%, passing the limit was not always enough;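 further: 0% = negative plate control signal and 100% = positive plate control signal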
KSHV LANA nucl = inhibitors of KSHV LANA binding to nucleosomes; FITC-LANA1-23 / chicken nucleosome fluorescence polarization; stronger effect = lower value; z-score (concentration not given with the values); 51,000 tested, 0.3% active; AID 720717;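 active means both repeat wells score below -2 in polarization z-score versus plate sample wells, excluding overly bright wells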
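System – purified chicken nucleosomes with FITC-labelled LANA N-terminal peptide (1-23) · Amount – 240 nM purified chicken nucleosomes (480 nM peptide binding sites), final · Also added – 50 nM FITC-LANA1-23 probe · Medium – TEN-BT buffer, pH 7.5 · Incubation – compound with peptide–nucleosome mix 10–45 min at room temperature · Detection – fluorescence polarization, ex 480 nm, em 535 nm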
The depositor's hits bear a star; · = not tested or not shown. The entries come from a sample that favours hits as a whole.

SMILES	BasE inh	KSHV LANA nucl
O=C1C2CN3CN(C2)CC1(c1ccccc1)C3	5	0.13
N#CC(C#N)=Cc1ccc(-c2ccccc2)o1	-26	-4.7*
CN1CCc2c(C#N)c(N)n(N)c(=S)c2C1	42	-3.8*
CN1CCc2c(C#N)c(Cl)nc(NCc3ccccc3)c2C1	2	0.063
CC[C@@]1(O)C[C@H](O[C@H]2C[C@H](N(C)C)[C@H](O)[C@H](C)O2)c2c(cc3c(c2O)C(=O)c2c(O)cccc2C3=O)[C@H]1C(=O)OC	-2	2.2
CCN1CCN(c2ccc(N)cc2)CC1	·	-2.9*
O=C1NC(=O)C(=Cc2cn(CCOc3ccc4c(c3)OCO4)c3ccccc23)C(=O)N1	1	·
COC(=O)C1=C(C)N(C)C(=O)C12c1ccccc1-c1oc(N)nc12 (centres undefined)	2	0.025
CN(C)C(=O)Oc1cccc2cccnc12	0	-0.69

Screening data deposited in PubChem BioAssay by ICCB-Longwood Screening Facility, Harvard Medical School.
